Experimental data: ChEMBL document CHEMBL5058577, “EUbOPEN Chemogenomics Library 2 (Multiplex)” (2022)

Tested on: HEK-293T
Experiment: Multiplex assay against HEK293T
Assay type: toxicity, cell-based
Settings: human
Procedure, shortened: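 Hoechst33342, BioTracker Green Microtubule Cytoskeleton Dye, MitoTracker Red and Annexin V Alexa Fluor 680 were added to live cells at seeding, and imaging on a CQ1 microscope at 37°C and 5% CO2 followed compound addition. Gating by CellPathfinder machine learning separated cells into Hoechst high-intensity objects or normal cells, then normal cells into healthy, pyknosed or fragmented nuclei, then pyknosed cells into mitotic or apoptotic. Per cents of healthy-nucleus cells are reported for the tubulin, mitochondrial-mass and membrane-permeability phenotypes.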

[1] = 12 h, 1 µM, compound concentration 1 uM, replicate 1
[2] = 12 h, 1 µM, compound concentration 1 uM, replicate 2
[3] = 12 h, 10 µM, compound concentration 10 uM, replicate 1
[4] = 12 h, 10 µM, compound concentration 10 uM, replicate 2
[5] = 24 h, 1 µM, compound concentration 1 uM, replicate 1
[6] = 24 h, 1 µM, compound concentration 1 uM, replicate 2
[7] = 24 h, 10 µM, compound concentration 10 uM, replicate 1
[8] = 24 h, 10 µM, compound concentration 10 uM, replicate 2
[9] = 48 h, 1 µM, compound concentration 1 uM, replicate 1
[10] = 48 h, 1 µM, compound concentration 1 uM, replicate 2
[11] = 48 h, 10 µM, compound concentration 10 uM, replicate 1
[12] = 48 h, 10 µM, compound concentration 10 uM, replicate 2

## Cc1ccccc1C(=O)Nc1ccc(C(=O)N2CCCC(N(C)C)c3ccccc32)cc1.Cl (centres undefined)
[1]
  Population Apoptotic (%): 18%
  Population Fragmented Nuclei (%): 6%
  Population Healthy Nuclei (%): 80%
  Population Hoechst High Intensity Objects (%): 8%
  Population Membrane Permeable-Phenotype (%): 0%
  Population Mitochondria Different-Phenotype (%): 51%
  Population Mitotic Cells (%): 81%
  Population Normal (%): 91%
  Population Pyknosed Nuclei (%): 12%
  Population Tubulin-Different-Phenotype (%): 33%
  Total Cell Count: 519
[2]
  Population Apoptotic (%): 53%
  Population Fragmented Nuclei (%): 5%
  Population Healthy Nuclei (%): 79%
  Population Hoechst High Intensity Objects (%): 6%
  Population Mitochondria Different-Phenotype (%): 72%
  Population Mitotic Cells (%): 46%
  Population Normal (%): 93%
  Population Pyknosed Nuclei (%): 14%
  Population Tubulin-Different-Phenotype (%): 29%
  Total Cell Count: 412
[3]
  Population Apoptotic (%): 53%
  Population Fragmented Nuclei (%): 6%
  Population Healthy Nuclei (%): 70%
  Population Hoechst High Intensity Objects (%): 8%
  Population Membrane Permeable-Phenotype (%): 0%
  Population Mitochondria Different-Phenotype (%): 74%
  Population Mitotic Cells (%): 46%
  Population Normal (%): 91%
  Population Pyknosed Nuclei (%): 22%
  Population Tubulin-Different-Phenotype (%): 60%
  Total Cell Count: 233
[4]
  Population Apoptotic (%): 64%
  Population Fragmented Nuclei (%): 8%
  Population Healthy Nuclei (%): 72%
  Population Hoechst High Intensity Objects (%): 15%
  Population Mitochondria Different-Phenotype (%): 82%
  Population Mitotic Cells (%): 35%
  Population Normal (%): 84%
  Population Pyknosed Nuclei (%): 18%
  Population Tubulin-Different-Phenotype (%): 61%
  Total Cell Count: 285
[5]
  Population Apoptotic (%): 31%
  Population Fragmented Nuclei (%): 11%
  Population Healthy Nuclei (%): 79%
  Population Hoechst High Intensity Objects (%): 5%
  Population Membrane Permeable-Phenotype (%): 0%
  Population Mitochondria Different-Phenotype (%): 28%
  Population Mitotic Cells (%): 68%
  Population Normal (%): 94%
  Population Pyknosed Nuclei (%): 8%
  Population Tubulin-Different-Phenotype (%): 17%
  Total Cell Count: 727
[6]
  Population Apoptotic (%): 30%
  Population Fragmented Nuclei (%): 5%
  Population Healthy Nuclei (%): 83%
  Population Hoechst High Intensity Objects (%): 4%
  Population Mitochondria Different-Phenotype (%): 52%
  Population Mitotic Cells (%): 69%
  Population Normal (%): 95%
  Population Pyknosed Nuclei (%): 11%
  Population Tubulin-Different-Phenotype (%): 19%
  Total Cell Count: 567
[7]
  Population Apoptotic (%): 41%
  Population Fragmented Nuclei (%): 8%
  Population Healthy Nuclei (%): 70%
  Population Hoechst High Intensity Objects (%): 7%
  Population Membrane Permeable-Phenotype (%): 0%
  Population Mitochondria Different-Phenotype (%): 71%
  Population Mitotic Cells (%): 58%
  Population Normal (%): 92%
  Population Pyknosed Nuclei (%): 21%
  Population Tubulin-Different-Phenotype (%): 46%
  Total Cell Count: 268
[8]
  Population Apoptotic (%): 44%
  Population Fragmented Nuclei (%): 7%
  Population Healthy Nuclei (%): 73%
  Population Hoechst High Intensity Objects (%): 14%
  Population Mitochondria Different-Phenotype (%): 83%
  Population Mitotic Cells (%): 55%
  Population Normal (%): 85%
  Population Pyknosed Nuclei (%): 18%
  Total Cell Count: 285
[9]
  Population Apoptotic (%): 13%
  Population Fragmented Nuclei (%): 13%
  Population Healthy Nuclei (%): 78%
  Population Hoechst High Intensity Objects (%): 2%
  Population Membrane Permeable-Phenotype (%): 1%
  Population Mitochondria Different-Phenotype (%): 24%
  Population Mitotic Cells (%): 86%
  Population Normal (%): 97%
  Population Pyknosed Nuclei (%): 8%
  Population Tubulin-Different-Phenotype (%): 17%
  Total Cell Count: 1095
[10]
  Population Apoptotic (%): 34%
  Population Fragmented Nuclei (%): 10%
  Population Healthy Nuclei (%): 82%
  Population Hoechst High Intensity Objects (%): 4%
  Population Membrane Permeable-Phenotype (%): 0%
  Population Mitochondria Different-Phenotype (%): 30%
  Population Mitotic Cells (%): 65%
  Population Normal (%): 95%
  Population Pyknosed Nuclei (%): 6%
  Population Tubulin-Different-Phenotype (%): 14%
  Total Cell Count: 722
[11]
  Population Apoptotic (%): 55%
  Population Fragmented Nuclei (%): 10%
  Population Healthy Nuclei (%): 69%
  Population Hoechst High Intensity Objects (%): 6%
  Population Membrane Permeable-Phenotype (%): 0%
  Population Mitochondria Different-Phenotype (%): 69%
  Population Mitotic Cells (%): 44%
  Population Normal (%): 93%
  Population Pyknosed Nuclei (%): 20%
  Population Tubulin-Different-Phenotype (%): 49%
  Total Cell Count: 283
[12]
  Population Apoptotic (%): 63%
  Population Fragmented Nuclei (%): 9%
  Population Healthy Nuclei (%): 77%
  Population Mitochondria Different-Phenotype (%): 72%
  Population Mitotic Cells (%): 36%
  Population Pyknosed Nuclei (%): 12%
  Population Tubulin-Different-Phenotype (%): 41%
  Total Cell Count: 314
